{"source": "ChEMBL document CHEMBL1137629", "about": "“Antiproliferative effect of dihydroxyacetone on Trypanosoma brucei bloodstream forms: cell cycle progression, subcellular alterations, and cell death” (Antimicrob Agents Chemother, 2007)", "key": {"Trypanosoma brucei [1]": {"system": "Trypanosoma brucei", "test": "Induction of apoptosis-like programmed cell death in Trypanosoma brucei bloodstream form assessed as increase in intracellular reactive oxygen species production at 1 mM after 24 hrs by FACS analysis", "format": "functional", "outline": "(§1)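 Bloodstream-form T. brucei MITat 1.2 (VSG 221, strain EATRO 427) were grown axenically at 37°C, 5% CO₂ and exposed to DHA for 24 h. Control and treated cells were then loaded with 10 μM dichlorofluorescein diacetate for 1 h at 37°C. Intracellular fluorescence intensity was read by flow cytometry.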"}, "Trypanosoma brucei [2]": {"system": "Trypanosoma brucei", "test": "Effect on morphological changes in Trypanosoma brucei bloodstream form assessed as increase in autophagic vaculoe structures at 3 mM after 24 hrs by transmission electron microscopy", "format": "functional, organism-based", "outline": "(§2)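 Parasites exposed 24 h to 3 mM DHA. 10⁸ cells fixed 1 h at 4°C in 2% glutaraldehyde in 0.2 M sodium cacodylate with 0.12 M sucrose, held overnight in buffer, postfixed in 1.5% osmium tetroxide and stained with 0.5% uranyl acetate. Dehydrated in ethanol, cleared in propylene oxide, embedded in Agar 100. Sections stained with 5% uranyl acetate and 0.4% lead citrate for TEM. Rapamycin (5 μM) served as the autophagy positive control.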"}, "Trypanosoma brucei [3]": {"system": "Trypanosoma brucei", "test": "Trypanocidal activity against Trypanosoma brucei bloodstream form assessed as decrease in cell density after 24 hrs by spectrophotometry", "format": "functional, organism-based", "outline": "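Proliferation measured in complete medium (33 mM glucose, 15% serum) with a range of DHA concentrations. Cell density followed over 24 h. Triplicate, SD.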"}, "Trypanosoma brucei [4]": {"system": "Trypanosoma brucei", "test": "Effect on cell cycle of Trypanosoma brucei bloodstream form assessed as induction of necrosis at 1 mM after 24 hrs using propidium iodide staining by FACS analysis", "format": "functional", "outline": "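Bloodstream forms exposed 24 h at 37°C, 5% CO₂. Cells at 2 × 10⁶/ml incubated 10 min with propidium iodide (5 μg/ml), and uptake read by flow cytometry as a measure of membrane integrity. Digitonin (6 μM) served as the necrosis positive control.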"}, "Trypanosoma brucei [5]": {"system": "Trypanosoma brucei", "test": "Induction of apoptosis-like programmed cell death in Trypanosoma brucei bloodstream form assessed as phosphatidylserine exposure in outer leaflet of plasma membrane at 5 uM after 24 hrs by V-Fluos staining staining", "format": "functional"}, "Trypanosoma brucei [6]": {"system": "Trypanosoma brucei", "test": "Effect on morphological changes in Trypanosoma brucei bloodstream form assessed as increase in cell size after 24 hrs using DAPI staining by phase-contrast microscopy", "format": "functional, organism-based"}, "Trypanosoma brucei [7]": {"system": "Trypanosoma brucei", "test": "Induction of apoptosis-like programmed cell death in Trypanosoma brucei bloodstream form assessed as increase in intracellular reactive oxygen species production at 2 mM after 24 hrs by FACS analysis", "format": "functional", "outline": "as §1"}, "Trypanosoma brucei [8]": {"system": "Trypanosoma brucei", "test": "Cell cycle arrest in Trypanosoma brucei bloodstream form assessed as accumulation at G2 phase at 2 mM after 24 hrs using propidium iodide staining by FACS analysis", "format": "functional", "outline": "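T. brucei bloodstream forms (MITat 1.2, strain EATRO 427), axenic culture at 37°C, 5% CO₂. Treated 24 h. At least 5 × 10⁵ cells washed in PBS, lysed hypotonically 30 min at room temperature in 10 mM phosphate buffer pH 7.4 with 6 μM digitonin. Nuclei stained with propidium iodide (10 μg/ml final) and analysed by flow cytometry for G₁/S/G₂ distribution and degraded DNA.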"}, "Trypanosoma brucei [9]": {"system": "Trypanosoma brucei", "test": "Effect on morphological changes in Trypanosoma brucei bloodstream form assessed as presence of atypical combination of number of nucleus after 24 hrs using DAPI staining by phase-contrast microscopy", "format": "functional, organism-based", "outline": "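Bloodstream forms (MITat 1.2, EATRO 427) grown 24 h with or without DHA. Aliquots washed twice in PBS, resuspended, placed on slides and fixed with methanol. Stained 5 min with DAPI (0.1 μg/ml final), then washed. Phase-contrast and fluorescence images scored for nucleus/kinetoplast numbers (1N1K, 1N2K, 2N2K, 2N1K, abnormal). n = 4, Student's t test, SD.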"}, "Trypanosoma brucei [10]": {"system": "Trypanosoma brucei", "test": "Effect on morphological changes in Trypanosoma brucei bloodstream form assessed as change in cell nucleus at 3 mM after 24 hrs by transmission electron microscopy", "format": "functional, organism-based", "outline": "as §2"}, "Trypanosoma brucei [11]": {"system": "Trypanosoma brucei", "test": "Induction of apoptosis-like programmed cell death in Trypanosoma brucei bloodstream form assessed as increase in intracellular reactive oxygen species production at 3 mM after 24 hrs by FACS analysis", "format": "functional", "outline": "as §1"}, "Trypanosoma brucei [12]": {"system": "Trypanosoma brucei", "test": "Trypanocidal activity against Trypanosoma brucei bloodstream form assessed as induction of autophagy at 3 mM after 24 hrs by transmission electron microscopy", "format": "functional, organism-based", "outline": "as §2"}, "Trypanosoma brucei [13]": {"system": "Trypanosoma brucei", "test": "Effect on cell cycle of Trypanosoma brucei bloodstream form assessed as induction of necrosis at 5 uM after 24 hrs using propidium iodide staining by FACS analysis", "format": "functional"}}, "note": "Activity calls are given as the source filed them. No cut-off for these calls is given here."}
{"smiles": "O=C(CO)CO", "note": "[DIHYDROXYACETONE]", "values": [{"measurement": "Activity", "setting": "Trypanosoma brucei [1]", "result": 5.9, "unit": "%"}, {"measurement": "Activity", "setting": "Trypanosoma brucei [2]", "result": "Active"}, {"measurement": "Activity", "setting": "Trypanosoma brucei [3]", "result": "Dose-dependent effect"}, {"measurement": "Activity", "setting": "Trypanosoma brucei [4]", "result": 4, "unit": "%"}, {"measurement": "Activity", "setting": "Trypanosoma brucei [5]", "result": 35.8, "unit": "%"}, {"measurement": "Activity", "setting": "Trypanosoma brucei [6]", "result": "Dose-dependent effect"}, {"measurement": "Activity", "setting": "Trypanosoma brucei [7]", "result": 10.6, "unit": "%"}, {"measurement": "Activity", "setting": "Trypanosoma brucei [8]", "result": 50, "unit": "%"}, {"measurement": "Activity", "setting": "Trypanosoma brucei [9]", "result": "Dose-dependent effect"}, {"measurement": "Activity", "setting": "Trypanosoma brucei [10]", "result": "inactive"}, {"measurement": "Activity", "setting": "Trypanosoma brucei [11]", "result": 14.4, "unit": "%"}, {"measurement": "Activity", "setting": "Trypanosoma brucei [12]", "result": "Active"}, {"measurement": "Activity", "setting": "Trypanosoma brucei [13]", "result": 4.5, "unit": "%"}]}
